SMILES strings stand for the structures.

The test system of one data set is CAKI-1. Kind of data set: Tested for the inhibition of extraneuronal [3H]norepinephrine uptake in Caki-1 cells. The following applies: Homo sapiens, CAKI-1, 15 min. The format is functional, cell-based. In outline:
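Human renal carcinoma Caki-1 monolayers expressing extraneuronal noradrenaline transport. Preincubated 20 min at 37 °C in HEPES buffer pH 7.4 with U-0521 and pargyline (10 μmol/L each) and ascorbate 1 mmol/L, then incubated 15 min at 37 °C with 100 nmol/L [3H]noradrenaline. Inhibitor present throughout. Cells rinsed ice-cold, read by scintillation. Specific uptake is the fraction sensitive to 100 μmol/L O-methylisoprenaline. IC50 from Hill fit, geometric mean with 95% confidence limits.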

Data set [1] in a line: Partition coefficient (logP). The format is physicochemical. To be noted: octanol/water. Summed up: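 Shake-flask octanol/water partition: compound diluted from ethanolic stock to 20 μmol/L in octanol-saturated sodium phosphate buffer (10 mmol/L, pH 7.4). Absorbance read before and after shaking 2 h at 21 °C with buffer-saturated 1-octanol (buffer:octanol volume ratio f), phases split by centrifugation. P = (Ao − Ax)/Ax × f. Read at 520 nm (pseudoisocyanines) or 565 nm (isocyanines); SEM, n = 4.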

The subject of another data set is PC-12. Kind of data set: Tested for the inhibition of neuronal type of noradrenaline uptake in clonal PC12 cells. The following applies: Rattus norvegicus. The format is functional, cell-based.

As for `CN1C=C/C(=C/c2ccc3ccccc3[n+]2C)c2ccccc21`, the IC50 – broadly, the point on the concentration scale where inhibition reaches its midpoint – in the data set on CAKI-1 came to 100 nM. In data set [1], the log partition coefficient (logP) – broadly, a log measure of how a compound divides between an organic and an aqueous phase – was 0.81.

For `CC[n+]1c(Cc2ccc3ccccc3[n+]2CC)ccc2ccccc21`, the IC50 came out at 12 nM in the data set on CAKI-1 and 3000 nM with PC-12. In data set [1], this molecule showed a logP of 0.65.

On to `C[n+]1c(Cc2ccc3ccccc3[n+]2C)ccc2ccccc21`, for which 94 nM corresponded to half-maximal inhibition with CAKI-1 (IC50). The logP in data set [1] amounted to 0.34.

The molecule `CCN1/C(=C\c2cc[n+](CC)c3ccccc23)C=Cc2ccccc21` gave an IC50 with CAKI-1 of 29 nM. Further, the logP in data set [1] came out at 0.86.

As for `CC[n+]1c(Cc2ccc3ccccc3[n+]2C(C)C)ccc2ccccc21`, in the data set with CAKI-1, it took 13 nM to reach half-maximal inhibition (IC50). Further, the lipophilicity (logP) in data set [1] was found to be 0.84.

For the molecule `CC(C)[n+]1ccc(/C=C2/C=Cc3ccccc3N2C)c2ccccc21`, in the data set on CAKI-1, the IC50 was 51 nM. Further, in data set [1], the lipophilicity (logP) stood at 0.92.

For the molecule `CC(C)N1/C(=C\c2cc[n+](C(C)C)c3ccccc23)C=Cc2ccccc21` [DISPROCYNIUM24], the 50% inhibitory concentration (IC50) in the data set on CAKI-1 was found to be 14 nM. In data set [1], this molecule yielded a lipophilicity (logP) of 1.16.

For the origin of these results see ChEMBL document CHEMBL1126571, “Isocyanines and pseudoisocyanines as a novel class of potent noradrenaline transport inhibitors: synthesis, detection, and biological activity” (J Med Chem, 1993).
